Data reported in ChEMBL document CHEMBL4038309, “Design and Synthesis of Chlorinated and Fluorinated 7-Azaindenoisoquinolines as Potent Cytotoxic Anticancer Agents That Inhibit Topoisomerase I” (J Med Chem, 2017).
Active and inactive are the calls of the source. The rule behind the calls is not given here.

Experiments:
CCRF-CEM = assay: Induction of DNA damage in human CCRF-CEM cells assessed as gamma-H2AX foci formation at 0.1 to 1 uM after 2 hrs by confocal microscopy; format: functional, cell-based
PBMC = assay: Induction of DNA damage in human PBMC assessed as gamma-H2AX foci formation at 0.1 to 1 uM after 2 hrs by confocal microscopy; format: cell-based
MCF7 = assay: Antiproliferative activity against human MCF7 cells assessed as growth inhibition; format: functional
In short: (§1)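 NCI-60 screen: single-dose pre-screen at 10 μM, then five concentrations from 0.01 to 100 μM. Values beyond the tested range are recorded as 0.01 or 100 μM.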

OVCAR-3 = assay: Antiproliferative activity against human OVCAR3 cells assessed as growth inhibition; format: functional; in short: as §1
HCT-116 = assay: Antiproliferative activity against human HCT116 cells assessed as growth inhibition; format: functional; in short: as §1
SF-539 = assay: Antiproliferative activity against human SF539 cells assessed as growth inhibition; format: functional; in short: as §1
DU-145 = assay: Antiproliferative activity against human DU145 cells assessed as growth inhibition; format: functional; in short: as §1
UACC-62 = assay: Antiproliferative activity against human UACC62 cells assessed as growth inhibition; format: functional; in short: as §1
[1] = target: T1, DNA topoisomerase 1 (Homo sapiens) (UniProt P11387); assay: Inhibition of recombinant Top1 (unknown origin) assessed as Top 1 mediated DNA cleavage using 3'-[32P]-labeled 117 bp DNA as substrate at 0.1 to 100 uM after 20 mins by PAGE analysis
T1 sequence (whole entry): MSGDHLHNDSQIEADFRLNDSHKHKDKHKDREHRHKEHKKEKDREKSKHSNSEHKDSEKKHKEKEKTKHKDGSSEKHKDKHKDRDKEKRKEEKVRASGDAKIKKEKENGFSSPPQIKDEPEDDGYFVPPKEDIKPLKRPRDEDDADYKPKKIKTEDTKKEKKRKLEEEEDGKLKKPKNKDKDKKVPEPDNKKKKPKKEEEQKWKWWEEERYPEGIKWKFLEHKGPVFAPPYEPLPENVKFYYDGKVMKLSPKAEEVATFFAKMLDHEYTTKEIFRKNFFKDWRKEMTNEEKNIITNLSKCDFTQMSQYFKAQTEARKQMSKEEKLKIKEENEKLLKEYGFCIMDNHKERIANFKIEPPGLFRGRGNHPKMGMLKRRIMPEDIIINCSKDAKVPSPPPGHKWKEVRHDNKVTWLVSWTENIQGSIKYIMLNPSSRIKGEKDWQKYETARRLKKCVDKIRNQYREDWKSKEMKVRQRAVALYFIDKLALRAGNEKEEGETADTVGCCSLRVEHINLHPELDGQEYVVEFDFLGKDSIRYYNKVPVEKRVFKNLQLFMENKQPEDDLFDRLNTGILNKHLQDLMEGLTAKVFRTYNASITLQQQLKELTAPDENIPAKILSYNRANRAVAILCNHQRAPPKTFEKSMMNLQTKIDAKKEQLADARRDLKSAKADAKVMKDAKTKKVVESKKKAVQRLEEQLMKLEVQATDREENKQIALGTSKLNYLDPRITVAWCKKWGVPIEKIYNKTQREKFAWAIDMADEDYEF
In short: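 About 2 nM 3'-[32P]-labeled DNA with recombinant Top1 in 10 mM Tris-HCl pH 7.5, 50 mM KCl, 5 mM MgCl2, 0.1 mM EDTA, 15 μg/mL BSA, 25 °C, 20 min. Compound at 0.1, 1, 10 and 100 μM. Stopped with 0.5% SDS and formamide dye, then run on 20% denaturing PAGE with phosphorimaging.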

HOP-62 = assay: Antiproliferative activity against human HOP62 cells assessed as growth inhibition; format: functional; in short: as §1
[2] = target: T2, Tyrosyl-DNA phosphodiesterase 2 (Homo sapiens, UniProt O95551); assay: Inhibition of recombinant human TDP2 using 3'-labeled alpha-[32P]-cordycepin as substrate after 15 mins
T2 sequence (O95551 whole entry): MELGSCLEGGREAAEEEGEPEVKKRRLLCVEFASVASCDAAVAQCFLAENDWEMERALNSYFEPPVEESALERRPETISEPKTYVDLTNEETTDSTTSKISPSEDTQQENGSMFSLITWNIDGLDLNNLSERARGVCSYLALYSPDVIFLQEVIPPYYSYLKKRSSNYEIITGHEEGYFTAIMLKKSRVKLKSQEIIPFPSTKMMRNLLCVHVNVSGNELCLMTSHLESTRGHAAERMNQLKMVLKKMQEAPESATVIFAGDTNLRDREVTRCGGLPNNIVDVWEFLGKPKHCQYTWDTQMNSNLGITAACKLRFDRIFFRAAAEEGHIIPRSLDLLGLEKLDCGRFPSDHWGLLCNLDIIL

SN12C = assay: Antiproliferative activity against human SN12C cells assessed as growth inhibition; format: functional; in short: as §1
[3] = Toxicity in zebrafish embryo assessed as survival at 1 uM preincubated for 1 hr measured after 24 hrs (reference value: 86.2 +/- 8.5%); parameters: species or system Danio rerio; details: zebrafish embryos
[4] = Toxicity in zebrafish embryo assessed as survival at 0.01 uM preincubated for 1 hr measured after 72 hrs (reference value: 82.5 +/- 8.4%); parameters: species or system Danio rerio; details: zebrafish embryos
[5] = Toxicity in zebrafish embryo assessed as survival at 0.1 uM preincubated for 1 hr measured after 48 hrs (reference value: 84.4 +/- 8.5%); parameters: species or system Danio rerio; details: zebrafish embryos
[6] = Toxicity in zebrafish embryo assessed as survival at 10 uM preincubated for 1 hr measured after 24 to 120 hrs (reference value: 82.5 to 86.2%); parameters: species or system Danio rerio; details: zebrafish embryos
[7] = Toxicity in zebrafish embryo assessed as survival at 0.1 uM preincubated for 1 hr measured after 24 hrs (reference value: 86.2 +/- 8.5%); parameters: species or system Danio rerio; details: zebrafish embryos
[8] = Toxicity in zebrafish embryo assessed as survival at 1 uM preincubated for 1 hr measured after 48 hrs (reference value: 84.4 +/- 8.5%); parameters: species or system Danio rerio; details: zebrafish embryos
[9] = Toxicity in zebrafish embryo assessed as survival at 0.01 uM preincubated for 1 hr measured after 96 hrs (reference value: 82.5 +/- 8.4%); parameters: species or system Danio rerio; details: zebrafish embryos
[10] = Toxicity in zebrafish embryo assessed as survival at 1 uM preincubated for 1 hr measured after 96 hrs (reference value: 82.5 +/- 8.4%); parameters: species or system Danio rerio; details: zebrafish embryos
Danio rerio [11] = species: Danio rerio; assay: Toxicity in zebrafish embryo assessed as increase in bent tail at 0.1 uM preincubated for 1 hr measured after 24 to 120 hrs; details: in vivo
In short: (§2)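 Wild-type AB zebrafish embryos, 4 clutch replicates of 40 embryos each, held at 28 °C through 120 hpf. Exposed in Petri dishes to 10, 1, 0.1 or 0.01 μM compound in filtered fish water with 0.1% DMSO. Water-only and DMSO controls included. Mortality, hatching and gross malformations observed.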

[12] = Toxicity in zebrafish embryo assessed as survival at 1 uM preincubated for 1 hr measured after 120 hrs (reference value: 82.5 +/- 8.4%); parameters: species or system Danio rerio; details: zebrafish embryos
Danio rerio [13] = assay: Toxicity in zebrafish embryo assessed as increase in yolk sac edema at 0.1 uM preincubated for 1 hr measured after 24 to 120 hrs; details: in vivo; in short: as §2
[14] = Toxicity in zebrafish embryo assessed as survival at 0.1 uM preincubated for 1 hr measured after 72 hrs (reference value: 82.5 +/- 8.4%); parameters: species or system Danio rerio; details: zebrafish embryos
[15] = Toxicity in zebrafish embryo assessed as survival at 0.01 uM preincubated for 1 hr measured after 24 hrs (reference value: 86.2 +/- 8.5%); parameters: species or system Danio rerio; details: zebrafish embryos
[16] = Toxicity in zebrafish embryo assessed as survival at 0.1 uM preincubated for 1 hr measured after 96 hrs (reference value: 82.5 +/- 8.4%); parameters: species or system Danio rerio; details: zebrafish embryos
Danio rerio [17] = species: Danio rerio; assay: Toxicity in zebrafish embryo assessed as hatching rate at 0.1 uM preincubated for 1 hr measured after 24 to 120 hrs; details: in vivo; in short: as §2
[18] = Toxicity in zebrafish embryo assessed as survival at 1 uM preincubated for 1 hr measured after 72 hrs (reference value: 82.5 +/- 8.4%); parameters: species or system Danio rerio; details: zebrafish embryos
[19] = Toxicity in zebrafish embryo assessed as survival at 0.01 uM preincubated for 1 hr measured after 120 hrs (reference value: 82.5 +/- 8.4%); parameters: species or system Danio rerio; details: zebrafish embryos
[20] = Toxicity in zebrafish embryo assessed as survival at 0.1 uM preincubated for 1 hr measured after 120 hrs (reference value: 82.5 +/- 8.4%); parameters: species or system Danio rerio; details: zebrafish embryos
[21] = Toxicity in zebrafish embryo assessed as survival at 0.01 uM preincubated for 1 hr measured after 48 hrs (reference value: 84.4 +/- 8.5%); parameters: species or system Danio rerio; details: zebrafish embryos

SMILES	Activity (CCRF-CEM)	Activity (PBMC)	GI50 (MCF7)	GI50 (OVCAR-3)	GI50 (HCT-116)	GI50 (SF-539)	GI50 (DU-145)	GI50 (UACC-62)	Top1-mediated DNA cleavage activity (active/not active) [1]	GI50 (HOP-62)	further results
COc1cc2c3c(n(CCCNCCO)c(=O)c2cc1OC)-c1cc2c(cc1C3=O)OCO2 [LMP-744]	Active	Non-Toxic									
CC[C@@]1(O)C(=O)OCc2c1cc1n(c2=O)Cc2cc3ccccc3nc2-1 [CAMPTOTHECIN]	Active	Non-Toxic	13 nM								
COc1cnc2c(c1)C(=O)c1c-2n(CCCN2CCC(O)CC2)c(=O)c2cc(Cl)ccc12	Active	Non-Toxic	42 nM	1420 nM	98 nM	430 nM	270 nM	190 nM	Active	94 nM	
CCNCCCn1c2c(c3ccc(Cl)cc3c1=O)C(=O)c1cc(OC)cnc1-2			< 10 nM	2130 nM	203 nM	506 nM	208 nM	532 nM	Active	122 nM	IC50 [2]: > 111000 nM; GI50 (SN12C): 675 nM
COc1cnc2c(c1)C(=O)c1c-2n(CCCn2ccnc2)c(=O)c2cc(Cl)ccc12			< 10 nM	120 nM	14 nM	38 nM	43 nM	28 nM	Active	20 nM	survival at 24 h, 1 µM [3]: 10.6%; survival at 72 h, 0.01 µM [4]: 63.1%; survival at 48 h, 0.1 µM [5]: 54.4%; survival at 10 µM [6]: 0%; survival at 24 h, 0.1 µM [7]: 55.6%; survival at 48 h, 1 µM [8]: 1.2%; survival at 96 h, 0.01 µM [9]: 61.8%; survival at 96 h, 1 µM [10]: 1.2%; Activity (Danio rerio [11]): Non-Toxic; survival at 120 h, 1 µM [12]: 1.2%; Activity (Danio rerio [13]): Non-Toxic; survival at 72 h, 0.1 µM [14]: 51.9%; survival at 24 h, 0.01 µM [15]: 67.5%; survival at 96 h, 0.1 µM [16]: 50.6%; Activity (Danio rerio [17]): Non-Toxic; survival at 72 h, 1 µM [18]: 1.2%; survival at 120 h, 0.01 µM [19]: 61.9%; survival at 120 h, 0.1 µM [20]: 50.6%; survival at 48 h, 0.01 µM [21]: 65.6%
